Test results from article PMC5338879 (Journal of Hypertension, 2016).
“Also recorded” adds a separate entry of the source.

Experiments:
[1] = Plasma pharmacokinetics after in-clinic subcutaneous doses; format: in vivo, human; details: for Cmax, mean: plasma, LC-MS/MS
Method in brief: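 Blood was sampled predose and at 0.5, 1.0 and 2.0 h postdose at both double-blind in-clinic sc dosing visits (0.75, 1.25 or 1.75 mg). Plasma was assayed by validated LC-MS/MS. Noncompartmental analysis gave Cmax, Tmax, […] and AUC(0–2). For each dose level and visit, mean Cmax, range and coefficient of variation were reported.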

[2] = tested on: premenopausal women with female sexual dysfunction; assay: Treatment-emergent adverse events, 12-week double-blind treatment; format: in vivo, human; details: all bremelanotide dosages; no marked dosage dependence
Method in brief: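 Adverse events were queried at every clinic visit after screening. Physical examination, vital signs, 12-lead ECG and clinical laboratory tests were also performed. Events were tabulated in all participants given at least one double-blind dose.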

[3] = tested on: premenopausal women with female sexual dysfunction; assay: Protocol-directed blood pressure-related withdrawals after randomization; format: in vivo, human
Method in brief: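 Ambulatory BP records were screened manually and programmatically for SBP ≥150 mmHg, DBP ≥95 mmHg, SBP rise ≥30 mmHg or DBP rise ≥15 mmHg. Flagged reports went to safety staff, including a hypertension expert blinded to treatment, who also reviewed activities, HR and other medications. Participants meeting the prespecified criteria (absolute level, change from baseline, duration) were withdrawn.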

[4] = tested on: premenopausal women with female sexual dysfunction; assay: Ambulatory BP and heart rate monitoring after in-clinic subcutaneous doses; format: in vivo, human; details: for Increase in ambulatory SBP relative to placebo (abstract): second of two doses, 0 to 4-h postdose interval
Method in brief: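 Premenopausal women aged ≥21 years were randomized 1:1:1:1 to placebo or 0.75, 1.25 or 1.75 mg sc (anterior thigh or abdomen). The ambulatory monitor was fitted before each in-clinic dose and recorded at 15-min intervals. Baseline was the single-blind in-clinic placebo dose, and changes were placebo-subtracted over 0–4, >4–8, >8–24 and 0–24 h. SBP shifts were counted per 15 min against thresholds of 10/15 mmHg change and 150/160 mmHg absolute.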

[5] = tested on: men with erectile dysfunction; details: single sc doses of 4–6 mg; cited from earlier work
[6] = high sc doses, men with erectile dysfunction; cited from earlier work
[7] = intranasal administration; cited from earlier work
[8] = initial in-clinic dose, linear regression, all dose levels

Question: Which results are given for `CCCC[C@H](NC(C)=O)C(=O)N[C@H]1CC(=O)NCCCC[C@@H](C(=O)O)NC(=O)[C@H](Cc2c[nH]c3ccccc23)NC(=O)[C@H](CCCN=C(N)N)NC(=O)[C@@H](Cc2ccccc2)NC(=O)[C@H](Cc2cnc[nH]2)NC1=O` [bremelanotide]?
Answer: Dose proportionality of pharmacokinetics ([1]; 0.75, 1.25, 1.75 mg sc, both in-clinic doses): dose proportionality; also recorded: dose-proportional increases in concentrations; Cmax ([1]; human, in vivo, sc, 0.75 mg): 37.5 ng/mL; Cmax, mean ([1]; second in-clinic dose 0.75 mg sc, n 89): 37.3 ng/mL; Cmax, mean ([1]; second in-clinic dose 1.25 mg sc, n 84): 60.1 ng/mL; Cmax, mean ([1]; second in-clinic dose 1.75 mg sc, n 88): 77.7 ng/mL; Most common adverse events [2]: nausea, flushing, and headache; Participants withdrawn after randomization (BP-related) ([3]; after a 0.75-mg dose, of 100): 4%; Participants withdrawn after randomization (BP-related) ([3]; after a 1.25-mg dose, of 99): 9%; Participants withdrawn after randomization (BP-related) ([3]; after a 1.75-mg dose, of 98): 7%; Proportion of SBP shift events lasting 15 min or less ([4]; after bremelanotide dosing): 88%; Number of clinically important shifts in SBP (>10 or >15 mmHg) lasting more than 30 min ([4]; all bremelanotide doses): three; Patients with SBP increase at least 15 mmHg for more than 30 min ([4]; any bremelanotide group): No patient; Patients with SBP more than 180 mmHg for more than 15 min ([4]; any bremelanotide group): No patient; also recorded: no sustained elevations; Relationship between maximal change in HR and Cmax [4, 8]: no relationship observed; Relationship between maximal change in SBP and Cmax [4, 8]: no relationship observed; Duration of peak increases in ambulatory BP ([4]; sc doses, typically): less than 15 min; Increase in ambulatory SBP relative to placebo (abstract) ([4]; 1.25 mg sc, P 0.076): 3.0 mmHg; Increase in ambulatory SBP relative to placebo (abstract) ([4]; 1.75 mg sc, P 0.027): 3.2 mmHg; Mean HR reductions ([4]; subcutaneous doses, up to 8 h following administration): 4.6–6.6 bpm; Transient increases in clinic SBP [5]: 4–5 mmHg; Tmax [6]: 30 to 60 min; mean half-life [6]: 1.9 to 2.7 h; Variability in bioavailability [7]: wide variability in bioavailability
